Results as given in article PMC4357494 (Journal of molecular biology, 2014).
Where a SMILES comes first, the peptide text is derived from it.

What was measured:
[1] = target: T1, Bcl-w (residues 1-164) (Homo sapiens, UniProt Q92843); assay: Fluorescence polarization competition binding assay, Bcl-w; conditions: FP competition with fluorescein 18-residue Bim-BH3
T1 sequence (Q92843 1-164): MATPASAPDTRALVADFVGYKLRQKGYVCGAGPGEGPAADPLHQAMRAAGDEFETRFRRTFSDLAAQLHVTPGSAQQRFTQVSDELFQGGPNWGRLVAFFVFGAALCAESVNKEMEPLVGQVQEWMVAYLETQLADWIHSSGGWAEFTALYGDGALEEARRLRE
Outline: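 E. coli-expressed Bcl-w (residues 1-164), 50 nM final, competed against 10 nM N-terminal fluorescein 18-mer Bim-BH3. Unlabeled peptide serially diluted and premixed with tracer 15 min before protein. Buffer: 20 mM sodium phosphate, 50 mM NaCl, 1 mM EDTA, 0.001% Triton X, 5% DMSO, pH 7.8, 25 °C.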

[2] = system: Bcl-2 3256 cells (Bcl-2 dependent)
[3] = target: MDA-MB-231 cells (Bcl-xL dependent) (Homo sapiens, UniProt Q07817)
[4] = target: Mcl-1 (residues 172-327) (Homo sapiens, UniProt Q07820); assay: Fluorescence polarization binding assay, Mcl-1
Outline: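 E. coli-expressed Mcl-1 (residues 172-327) in competition FP: 20 mM sodium phosphate, 50 mM NaCl, 1 mM EDTA, 0.001% Triton X, 5% DMSO, pH 7.8, 25 °C. Serially diluted unlabeled peptide plus 10 nM fluorescein tracer, 15 min, then protein. Tracer is 18-mer Bim-BH3 with 50 nM Mcl-1, or 23-mer Hrk-BH3 with 500 nM Mcl-1.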

[5] = system: DHL10 cells; assay: BH3 profiling, DHL10; format: cell-based; conditions: Bax- and Bak-deleted cell line
Outline: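 Test peptides (N-acetylated, C-amidated) titrated onto permeabilized Su-DHL10 cells (RPMI 1640, 10% FBS), 2×10^4 cells/well, triplicate wells per concentration. JC-1 fluorescence gives membrane-potential loss, normalized as 1 – [(Dsample–DFCCP)/(DDMSO–DFCCP)] against FCCP and DMSO. EC50 from global fit with linked baselines; at least three biological replicates, 2-3 days of culture apart.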

[6] = system: Mcl-1 2640 cells (Mcl-1 dependent); assay: BH3 profiling, Mcl-1 2640; format: cell-based, murine; conditions: 5 μM peptide
Outline: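 Myc-driven murine leukemia line, Mcl-1 dependent, grown in RPMI 1640 with 10% FBS and […] 2-mercaptoethanol. Permeabilized cells at 2×10^4/well, triplicate wells, exposed to peptides including 5 μM. JC-1 read-out; depolarization expressed as percentage relative to FCCP (full) and DMSO (none). At least three biological replicates.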

[7] = target: primary human platelets (Bcl-xL dependent) (Homo sapiens, UniProt Q07817); conditions: primary human platelet samples
[8] = target: Bcl-2 (residues 1-217) (Homo sapiens, UniProt P10415); assay: Fluorescence polarization competition binding assay, Bcl-2; conditions: FP competition with fluorescein 18-residue Bim-BH3
Outline: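 Human Bcl-2 (residues 1-217), expressed in E. coli. Buffer: 20 mM sodium phosphate, 50 mM NaCl, 1 mM EDTA, 0.001% Triton X, 5% DMSO, pH 7.8, 25 °C. Competition: test peptide serially diluted, 10 nM fluorescein Bim-BH3 added, 15 min at RT, then 50 nM Bcl-2 (final). Anisotropy read over 2-48 h, then curves fit. Direct: titrated protein, 10 nM probe, read 4-24 h.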

[9] = target: Bcl-xL (residues 1-209) (Homo sapiens, UniProt Q07817); assay: Fluorescence polarization competition binding assay, Bcl-xL; conditions: FP competition with 23-mer fluorescently labeled Bim-BH3
Bcl-xL (residues 1-209), sequence (Q07817 1-209): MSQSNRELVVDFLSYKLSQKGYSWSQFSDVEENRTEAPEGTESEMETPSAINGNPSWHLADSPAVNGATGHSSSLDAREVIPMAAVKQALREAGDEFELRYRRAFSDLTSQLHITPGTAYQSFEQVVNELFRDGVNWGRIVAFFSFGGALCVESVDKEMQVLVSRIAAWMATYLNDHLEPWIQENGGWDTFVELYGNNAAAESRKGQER

Mcl-1 (residues 172-327), sequence (Q07820 172-327): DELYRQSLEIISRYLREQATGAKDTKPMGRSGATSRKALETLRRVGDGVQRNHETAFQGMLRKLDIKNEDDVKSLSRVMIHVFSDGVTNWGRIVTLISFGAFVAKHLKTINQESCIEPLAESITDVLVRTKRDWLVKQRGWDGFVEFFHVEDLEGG
primary human platelets (Bcl-xL dependent), sequence (Q07817 1-209): as the sequence (Q07817 1-209) above
MDA-MB-231 cells (Bcl-xL dependent), sequence (Q07817 1-209): as above
Bcl-2 (residues 1-217), sequence (P10415 1-217): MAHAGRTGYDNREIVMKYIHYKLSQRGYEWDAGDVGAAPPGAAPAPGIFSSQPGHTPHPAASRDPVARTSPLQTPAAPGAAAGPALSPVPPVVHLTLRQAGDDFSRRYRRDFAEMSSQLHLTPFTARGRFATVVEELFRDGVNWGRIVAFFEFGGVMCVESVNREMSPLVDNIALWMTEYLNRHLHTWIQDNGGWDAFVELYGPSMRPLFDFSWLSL

CC[C@H](C)[C@H](NC(=O)[C@H](CCC(=O)O)NC(=O)[C@@H]1CCCN1C(=O)[C@H](CCCNC(=N)N)NC(C)=O)C(=O)N[C@@H](Cc1c[nH]c2ccccc12)C(=O)N[C@@H](Cc1ccc(O)cc1)C(=O)N[C@@H](C)C(=O)N[C@@H](CCC(N)=O)C(=O)N[C@@H](CCC(=O)O)C(=O)N[C@@H](CC(C)C)C(=O)N[C@@H](CCCCN)C(=O)N[C@@H](CCCNC(=N)N)C(=O)N[C@@H](Cc1ccccc1)C(=O)NCC(=O)N[C@@H](CC(=O)O)C(=O)N[C@@H](CCC(=O)O)C(=O)N[C@@H](Cc1ccccc1)C(=O)N[C@@H](CC(N)=O)C(=O)N[C@@H](C)C(=O)N[C@@H](Cc1ccc(O)cc1)C(=O)N[C@@H](Cc1ccc(O)cc1)C(=O)N[C@@H](C)C(=O)N[C@@H](CCCNC(=N)N)C(N)=O [XXA1_G2gE] (Ac-RPEIWYAQELKRFGDEFNAYYAR-NH2)
binding to Bcl-w (in words) [1]: bound tighter than XXA1
EC50 [2]: 141 ± 50 nM
potency relative to Bad [3]: ~ 7 fold
Ki [4]: ~31 nM
competition with fluorescently labeled Bim-BH3 for binding to Mcl-1 (in words) ([4]; FP competition): Neither XXA1 nor XXA1_G2gE could compete
non-specific pore forming activities [5]: None
depolarization in the Mcl-1 dependent line (in words) [6]: low amount of depolarization
depolarization of platelets (in words) [7]: potent depolarization
binding to Bcl-2 (in words) [8]: bound tighter than XXA1
binding to Bcl-xL relative to XXA1 (in words) [9]: bound more tightly than XXA1
